Source: PubChem BioAssay
Calls of active or inactive are those of the source.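 How the source made its calls, unless noted: active means viability at or under a set limit in both replicates, limit being median viability minus 3 SD (cut at about 48% in these data, passing the limit was not always enough); inconclusive means at or under the limit in just one replicate; inactive means at or above the limit in both replicates.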

Key:
[1] = Her2 expression decrease, cell viability multiplex – SKBR3 breast tumor cells, AlphaScreen, ATP viability, primary screen (AID 461;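 active means Her2 level under about 52% in both replicate screens, with viability over 70% of control, limit read from the data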;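 on Her2 level: lower value means less Her2 protein in the cells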;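 on viability: percent of carrier control wells set as 100% viability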); details: SKBR3 Her2 protein level, 18-24 h, measured here: SKBR3 viability, ATP luminescence, at 10 µM
[2] = molecular target: Receptor tyrosine-protein kinase erbB-2 (Homo sapiens) (UniProt P04626); test: as above; details: 18-24 h, at 10 µM, stronger effect = lower value
[3] = reduced viability of SK-BR-3 breast cancer cells – cell-based, 24 h, human, pilot screen (AID 572;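 active means viability at or below 10% of carrier control in both of two separate runs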;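 further: compound exposure lasted between 18 and 24 h rather than exactly 24 h; 100% = carrier-treated control wells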); details: SK-BR-3 viability, CellTiter-Glo luminescence, at 10 µM, stronger effect = lower value
[4] = HUVEC growth inhibition – cell-based, human, primary screen (AID 575;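 active means viability at or below 30% in both replicate assays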;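 further: 100% = median of untreated cell wells with 0.1% DMSO on each plate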); details: HUVEC proliferation, CellTiter-Glo luminescence, 72 h; at 10 µM; stronger effect = lower value
Method in brief: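 system = HUVEC primary cells | amount = 1250 cells/well | buffer or medium = supplemented EBM, 2% fetal bovine serum | dosing = single-point 10 µM, DMSO 0.1% final | times = 72 h compound incubation | detection = CTG luminescence | read-out = % viability relative to median vehicle-well signal on each plate | control set = vehicle and MePR control wells | format = collagen-coated 384-well format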

[5] = H69AR cell proliferation blockers – human, duplicate replicates, primary screen (AID 580); details: H69AR lung tumor cells viability, ATP luminescence, 72 h; at 10 µM; stronger effect = lower value;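 further: 100% = mean luminescence of untreated wells and 0% = no signal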
[6] = MRP1 drug-resistance reversers in H69AR cells – cell-based, doxorubicin co-treatment, pilot screen (AID 601;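 active means viability loss from added drug above about 55%, and viability with drug at most 40%, in both replicates, limit read from the data, passing the limit was not always enough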); details: CellTiter-Glo, 72 h, at 10 µM; for differential viability (reversal): stronger effect = higher value
[7] = yeast transport mutant growth inhibition pilot in 384-well plates, post-Golgi transport modulator project (AID 636; in the data active means inhibition above about 31%); details: absorbance 615 nm, about 18 h, stronger effect = higher value
[8] = growth suppression of yeast trafficking mutant, preliminary HTS, modulators of trafficking downstream of Golgi apparatus project, 1536-format plate, OD 615 nm (AID 637; in the data active means inhibition above about 30%); details: yeast transport mutant growth, absorbance 615 nm, 18 h; stronger effect = higher value
[9] = H69AR cells + 2 uM doxorubicin, measured here: viability with 2 uM doxorubicin, stronger effect = lower value
[10] = H69AR cells, compound alone cytotoxicity

Receptor tyrosine-protein kinase erbB-2 (Homo sapiens), sequence (P04626 whole entry, looked up): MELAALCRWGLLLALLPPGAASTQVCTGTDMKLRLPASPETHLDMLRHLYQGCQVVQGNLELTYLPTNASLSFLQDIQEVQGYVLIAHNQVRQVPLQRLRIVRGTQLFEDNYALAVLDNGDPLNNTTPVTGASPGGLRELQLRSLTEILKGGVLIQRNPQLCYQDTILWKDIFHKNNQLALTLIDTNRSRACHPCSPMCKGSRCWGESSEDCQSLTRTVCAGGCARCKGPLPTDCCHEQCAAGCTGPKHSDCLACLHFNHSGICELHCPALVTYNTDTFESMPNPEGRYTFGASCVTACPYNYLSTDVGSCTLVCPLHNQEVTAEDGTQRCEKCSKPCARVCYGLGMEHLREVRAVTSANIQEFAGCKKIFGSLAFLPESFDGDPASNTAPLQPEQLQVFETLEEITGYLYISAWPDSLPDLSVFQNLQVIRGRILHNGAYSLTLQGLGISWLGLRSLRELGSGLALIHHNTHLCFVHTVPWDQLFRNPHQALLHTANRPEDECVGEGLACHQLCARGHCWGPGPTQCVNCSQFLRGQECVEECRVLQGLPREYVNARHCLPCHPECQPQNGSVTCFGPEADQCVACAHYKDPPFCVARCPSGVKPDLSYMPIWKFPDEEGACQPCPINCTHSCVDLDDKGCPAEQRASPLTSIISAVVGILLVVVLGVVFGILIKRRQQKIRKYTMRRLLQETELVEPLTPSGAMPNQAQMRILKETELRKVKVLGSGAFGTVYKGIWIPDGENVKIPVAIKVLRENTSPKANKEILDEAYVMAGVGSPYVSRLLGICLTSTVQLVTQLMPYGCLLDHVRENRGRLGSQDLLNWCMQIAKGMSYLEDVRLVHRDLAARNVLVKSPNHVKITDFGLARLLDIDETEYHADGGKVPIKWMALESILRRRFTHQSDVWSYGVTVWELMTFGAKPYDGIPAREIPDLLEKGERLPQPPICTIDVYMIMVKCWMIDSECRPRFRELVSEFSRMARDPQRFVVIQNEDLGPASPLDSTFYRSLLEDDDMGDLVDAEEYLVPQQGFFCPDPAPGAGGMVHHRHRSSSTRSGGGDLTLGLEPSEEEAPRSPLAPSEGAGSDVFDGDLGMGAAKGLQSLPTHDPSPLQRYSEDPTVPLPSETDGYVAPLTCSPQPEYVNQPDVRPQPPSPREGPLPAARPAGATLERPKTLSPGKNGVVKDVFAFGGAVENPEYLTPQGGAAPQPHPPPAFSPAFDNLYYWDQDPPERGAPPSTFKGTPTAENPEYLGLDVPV

In the case of `O=C(CN1C(=O)C2CC=C(Cl)CC2C1=O)Nc1ccc(C(=O)O)cc1` (stereo not given), the viability [1] was 127%, the Her2 level [2] was 101% (inactive) and the viability [3] was 127% (inactive). For the same compound, the viability [4] was 99.1% (inactive), the viability [5] was 94.7% (inactive) and the differential viability (reversal) ([6]; H69AR cells + 2 uM doxorubicin) was -0.64% (inactive). For the same compound, the viability [6, 9] was 95.4%, the viability [6, 10] was 94.7% and the inhibition [7] was -3.55% (inactive). The inhibition [8] was -0.16% (inactive).

In the case of `CCOc1ccc(S(=O)(=O)Nc2cccc(Cl)c2)cc1`, the viability [1] was 86%, the Her2 level [2] was 74.5% (inactive) and the viability [3] was 86% (inactive). The viability [4] was 50.7% (inactive), the viability [5] was 18.8% (active) and the differential viability (reversal) ([6]; H69AR cells + 2 uM doxorubicin) was -41.9% (inactive). For the same compound, the viability [6, 9] was 60.7%, the viability [6, 10] was 18.8% and the inhibition [7] was -5.07% (inactive). The inhibition [8] was -3.28% (inactive).

In the case of `Cc1ccc(C(=O)Nc2ccc3c(c2)OCO3)cc1S(=O)(=O)N1CCCC1`, the viability [1] was 102%, the Her2 level [2] was 89% (inactive) and the viability [3] was 102% (inactive). For the same compound, the viability [4] was 67.3% (inactive), the viability [5] was 82.6% (inactive) and the differential viability (reversal) ([6]; H69AR cells + 2 uM doxorubicin) was -0.715% (inactive). For the same compound, the viability [6, 9] was 83.3%, the viability [6, 10] was 82.6% and the inhibition [7] was -4% (inactive). For the same compound, the inhibition [8] was 2.54% (inactive).

In the case of `O=C(O)c1cc(/C=N\O)ccc1OCc1ccccc1`, the viability [1] was 114%, the Her2 level [2] was 106% (inactive) and the viability [3] was 114% (inactive). For the same compound, the viability [4] was 95.9% (inactive), the viability [5] was 103% (inactive) and the differential viability (reversal) ([6]; H69AR cells + 2 uM doxorubicin) was 11.7% (inactive). The viability [6, 9] was 91.2%, the viability [6, 10] was 103% and the inhibition [7] was -5.33% (inactive). The inhibition [8] was 1.29% (inactive).

In the case of `CC1(C)Cc2c(c(-c3ccccc3)nc(N3CCCC3)c2C(N)=O)CO1`, the viability [1] was 106%, the Her2 level [2] was 97.5% (inactive) and the viability [3] was 106% (inactive). For the same compound, the viability [4] was 92.3% (inactive), the viability [5] was 87% (inactive) and the differential viability (reversal) ([6]; H69AR cells + 2 uM doxorubicin) was 4.6% (inactive). For the same compound, the viability [6, 9] was 82.4%, the viability [6, 10] was 87% and the inhibition [7] was -1.95% (inactive). For the same compound, the inhibition [8] was 1.15% (inactive).

For `Cc1cc(NC(=O)CN2CCC(O)(c3cccc(F)c3)CC2)no1`, the viability [1] was 97%, the Her2 level [2] was 107% (inactive) and the viability [3] was 97% (inactive). For the same compound, the viability [4] was 110% (inactive), the viability [5] was 109% (inactive) and the differential viability (reversal) ([6]; H69AR cells + 2 uM doxorubicin) was 22.5% (inactive). For the same compound, the viability [6, 9] was 86.6%, the viability [6, 10] was 109% and the inhibition [7] was -0.27% (inactive). The inhibition [8] was -6.83% (inactive).

In the case of `COc1ccc2c(=O)c3c(=O)n(Cc4ccco4)c(C(C)C)nc3oc2c1`, the viability [1] was 96%, the Her2 level [2] was 93% (inactive) and the viability [3] was 96% (inactive). For the same compound, the viability [4] was 101% (inactive), the viability [5] was 99.4% (inactive) and the differential viability (reversal) ([6]; H69AR cells + 2 uM doxorubicin) was 9.28% (inactive). For the same compound, the viability [6, 9] was 90.1%, the viability [6, 10] was 99.4% and the inhibition [7] was -3.73% (inactive). For the same compound, the inhibition [8] was -9.52% (inactive).

For `Cc1ccc(S(=O)(=O)CC(=O)N2CCCCCC2)cc1`, the viability [1] was 85.5%, the Her2 level [2] was 100% (inactive) and the viability [3] was 85.5% (inactive). The viability [4] was 78.1% (inactive), the viability [5] was 92.7% (inactive) and the differential viability (reversal) ([6]; H69AR cells + 2 uM doxorubicin) was 1.99% (inactive). The viability [6, 9] was 90.7%, the viability [6, 10] was 92.7% and the inhibition [7] was -5% (inactive). For the same compound, the inhibition [8] was -6.07% (inactive).

With `CSc1nc(C)cc(Oc2ccc(=O)n(C)n2)n1` the viability [1] was 97%, the Her2 level [2] was 89.5% (inactive) and the viability [3] was 97% (inactive). The viability [4] was 112% (inactive), the viability [5] was 90.5% (inactive) and the differential viability (reversal) ([6]; H69AR cells + 2 uM doxorubicin) was 11.8% (inactive). For the same compound, the viability [6, 9] was 78.7%, the viability [6, 10] was 90.5% and the inhibition [7] was -3.92% (inactive). The inhibition [8] was -3.28% (inactive).

In the case of `CCN(C(=O)c1cc(Cl)ccc1OC)C1CCCCC1`, the viability [1] was 86.5%, the Her2 level [2] was 104% (inactive) and the viability [3] was 86.5% (inactive). For the same compound, the viability [4] was 101% (inactive), the viability [5] was 83.8% (inactive) and the differential viability (reversal) ([6]; H69AR cells + 2 uM doxorubicin) was -10.6% (inactive). For the same compound, the viability [6, 9] was 94.4%, the viability [6, 10] was 83.8% and the inhibition [7] was -2.86% (inactive). For the same compound, the inhibition [8] was -2.5% (inactive).

With `CCc1ccc(NC(=O)CSc2nnc(Cc3cccn3C)n2-c2ccc(OC)cc2)cc1` the viability [1] was 86%, the Her2 level [2] was 75% (inactive) and the viability [3] was 86% (inactive). For the same compound, the viability [4] was 61.1% (inactive), the viability [5] was 95.6% (inactive) and the differential viability (reversal) ([6]; H69AR cells + 2 uM doxorubicin) was -4.31% (inactive). The viability [6, 9] was 99.9%, the viability [6, 10] was 95.6% and the inhibition [7] was 1.03% (inactive). For the same compound, the inhibition [8] was 4.5% (inactive).

For `O=C(CCCCCn1c(SCc2ccncc2)nc2ccccc2c1=O)NCc1ccco1`, the viability [1] was 80.5%, the Her2 level [2] was 70.5% (inactive) and the viability [3] was 80.5% (inactive). For the same compound, the viability [4] was 96.9% (inactive), the viability [5] was 74.6% (inactive) and the differential viability (reversal) ([6]; H69AR cells + 2 uM doxorubicin) was -13% (inactive). The viability [6, 9] was 87.6%, the viability [6, 10] was 74.6% and the inhibition [7] was -1.18% (inactive). For the same compound, the inhibition [8] was -5.71% (inactive).

In the case of `CC(C)Cn1c(CN2CCCCC2C)nc2c1c(=O)n(C)c(=O)n2C` (stereo not given), the viability [1] was 88.5%, the Her2 level [2] was 91.5% (inactive) and the viability [3] was 88.5% (inactive). The viability [4] was 109% (inactive), the viability [5] was 94.2% (inactive) and the differential viability (reversal) ([6]; H69AR cells + 2 uM doxorubicin) was 16.7% (inactive). The viability [6, 9] was 77.6%, the viability [6, 10] was 94.2% and the inhibition [7] was -5.73% (inactive). For the same compound, the inhibition [8] was -3.61% (inactive).

For `Cc1[nH]c(=O)[nH]c(=O)c1S(=O)(=O)N1CCN(c2cccc(Cl)c2)CC1`, the viability [1] was 88%, the Her2 level [2] was 112% (inactive) and the viability [3] was 88% (inactive). The viability [4] was 82.6% (inactive), the viability [5] was 93.2% (inactive) and the differential viability (reversal) ([6]; H69AR cells + 2 uM doxorubicin) was 1.64% (inactive). The viability [6, 9] was 91.6%, the viability [6, 10] was 93.2% and the inhibition [7] was 3.95% (inactive). The inhibition [8] was -9.35% (inactive).

With `COC(=O)CC1SC(=O)NC1=O` (stereo not given) the viability [1] was 110%, the Her2 level [2] was 120% (inactive) and the viability [3] was 110% (inactive). For the same compound, the viability [4] was 102% (inactive), the viability [5] was 105% (inactive) and the differential viability (reversal) ([6]; H69AR cells + 2 uM doxorubicin) was 10.4% (inactive). For the same compound, the viability [6, 9] was 94.6%, the viability [6, 10] was 105% and the inhibition [7] was 1.05% (inactive). The inhibition [8] was -7.21% (inactive).

For `O=C(N1CCCCCC1)N1CCN(S(=O)(=O)N2CCCCC2)CC1`, the viability [1] was 101%, the Her2 level [2] was 91.5% (inactive) and the viability [3] was 101% (inactive). The viability [4] was 99.5% (inactive), the viability [5] was 94% (inactive) and the differential viability (reversal) ([6]; H69AR cells + 2 uM doxorubicin) was -5.71% (inactive). The viability [6, 9] was 99.7%, the viability [6, 10] was 94% and the inhibition [7] was -2.76% (inactive). For the same compound, the inhibition [8] was -2.26% (inactive).
